Test results taken from ChEMBL document CHEMBL5154715, “Phenolic Lipids Derived from Cashew Nut Shell Liquid to Treat Metabolic Diseases” (J Med Chem, 2022).
pEC50: −log10 of the molar value. Active and inactive are the calls of the source. The calls are words filed in the database; no cut-off is given here.

How the values were obtained:
[1] = molecular target: T1, Peroxisome proliferator-activated receptor alpha (Homo sapiens) (UniProt Q07869); assay: Agonist activity at human PPARalpha transfected in HEK293 cells assessed as relative luciferase unit at 50 uM measured after 16 hrs by luciferase reporter gene assay; assay type: cell-based; settings: filed as agonist
T1 sequence (whole entry): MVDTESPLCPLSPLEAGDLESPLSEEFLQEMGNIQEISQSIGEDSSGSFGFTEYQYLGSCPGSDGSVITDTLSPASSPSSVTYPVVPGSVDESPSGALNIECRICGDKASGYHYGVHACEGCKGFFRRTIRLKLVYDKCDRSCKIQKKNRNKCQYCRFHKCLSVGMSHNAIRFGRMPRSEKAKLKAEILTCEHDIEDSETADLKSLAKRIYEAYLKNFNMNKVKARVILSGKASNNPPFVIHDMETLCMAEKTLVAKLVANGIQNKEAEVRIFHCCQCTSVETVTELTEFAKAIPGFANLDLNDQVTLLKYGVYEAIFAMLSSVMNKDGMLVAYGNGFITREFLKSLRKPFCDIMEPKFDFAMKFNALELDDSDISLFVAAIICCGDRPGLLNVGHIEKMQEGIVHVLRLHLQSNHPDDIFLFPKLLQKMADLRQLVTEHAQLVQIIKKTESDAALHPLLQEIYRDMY
Outline: (§1)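 GAL4-hPPAR (α or γ) plus UAS-luciferase and β-galactosidase transiently co-transfected into HEK293 cells, then treated with 50 μM compound for 16 h. RLU = luciferase/β-galactosidase × time, vehicle (DMSO) set to 1. Mean ± SD, N = 3; one-way ANOVA with Holm–Šidák vs vehicle.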

[2] = molecular target: T2, Peroxisome proliferator-activated receptor gamma (Homo sapiens, UniProt P37231); assay: Agonist activity at human PPARgamma expressed in HEK293 cells by luciferase/beta-galactosidase reporter gene assay; assay type: cell-based
T2 sequence (P37231 whole entry): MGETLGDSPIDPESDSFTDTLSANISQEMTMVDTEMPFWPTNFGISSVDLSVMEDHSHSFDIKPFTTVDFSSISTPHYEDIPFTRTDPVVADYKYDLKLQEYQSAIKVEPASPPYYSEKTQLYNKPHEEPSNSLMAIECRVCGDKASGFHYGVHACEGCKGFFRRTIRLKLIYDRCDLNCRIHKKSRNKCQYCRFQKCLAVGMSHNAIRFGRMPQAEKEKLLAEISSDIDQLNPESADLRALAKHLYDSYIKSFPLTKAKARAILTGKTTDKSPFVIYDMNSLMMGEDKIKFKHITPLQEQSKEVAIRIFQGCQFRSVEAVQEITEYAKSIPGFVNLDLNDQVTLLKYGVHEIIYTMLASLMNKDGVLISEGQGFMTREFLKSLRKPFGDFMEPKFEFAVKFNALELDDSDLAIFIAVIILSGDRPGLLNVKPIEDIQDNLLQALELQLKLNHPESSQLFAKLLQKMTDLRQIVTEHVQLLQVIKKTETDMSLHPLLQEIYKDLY
Outline: (§2)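 HEK293 cells in charcoal-stripped FBS, calcium phosphate co-transfected with GAL4-hPPAR LBD fusion, UAS-luciferase and β-galactosidase. Ligand added 6–8 h post transfection, full dose–response, harvested 14–16 h later. Luciferase normalized to β-galactosidase.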

[3] = molecular target: T3, Peroxisome proliferator-activated receptor gamma (Homo sapiens) (UniProt P37231); assay: Agonist activity at human PPARgamma transfected in HEK293 cells assessed as relative luciferase unit at 50 uM measured after 16 hrs by luciferase reporter gene assay; assay type: cell-based; settings: filed as agonist; outline: as §1
T3 sequence (whole entry): T2 sequence (P37231 whole entry)

[4] = molecular target: T4, Peroxisome proliferator-activated receptor alpha (Mus musculus) (UniProt P23204); assay: Agonist activity at human PPARalpha in mouse hepatocytes assessed as induction of Fgf21 mRNA expression at 50 uM incubated for 16 hrs by quantitative real-time PCR analysis; assay type: cell-based; settings: Hepatocyte, filed as agonist
T4 sequence (whole entry): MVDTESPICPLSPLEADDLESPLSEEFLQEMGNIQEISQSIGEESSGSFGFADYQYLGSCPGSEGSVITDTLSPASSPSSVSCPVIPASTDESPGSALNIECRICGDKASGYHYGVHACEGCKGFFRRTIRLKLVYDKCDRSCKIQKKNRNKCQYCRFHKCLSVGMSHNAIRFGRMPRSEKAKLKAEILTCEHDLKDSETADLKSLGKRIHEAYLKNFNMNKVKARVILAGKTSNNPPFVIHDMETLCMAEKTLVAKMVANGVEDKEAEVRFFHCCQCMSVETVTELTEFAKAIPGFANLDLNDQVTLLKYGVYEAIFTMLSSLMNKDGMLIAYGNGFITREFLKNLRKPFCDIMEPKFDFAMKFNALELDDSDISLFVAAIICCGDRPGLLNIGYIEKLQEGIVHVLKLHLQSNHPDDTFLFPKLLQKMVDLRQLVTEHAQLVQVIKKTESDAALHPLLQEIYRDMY
Outline: (§3)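 Collagenase-perfused mouse primary hepatocytes from WT mice, plated 2 h in attachment medium, overnight in M199 with 5% charcoal-stripped FBS and 1 nM insulin. Treated next day in serum-free M199 with 50 μM compound for 16 h. RNA qPCR (SYBR Green), comparative Ct method.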

Hepatocyte = assay: Cytotoxicity against mouse primary hepatocytes at 25 uM by MTT assay; assay type: toxicity, cell-based; settings: 264 h, time 11 day
[5] = molecular target: T1, Peroxisome proliferator-activated receptor alpha (Homo sapiens); assay: Agonist activity at human PPARalpha expressed in HEK293 cells assessed as maximal activity by luciferase/beta-galactosidase reporter gene assay relative to GW7647; assay type: cell-based; outline: as §2
HEK293 = assay: Cytotoxicity against HEK293 cells at 25 uM by MTT assay; assay type: toxicity, cell-based; settings: human, hek293, 264 h, time 11 day
Outline: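 MTT assay in HEK293 cells with compounds dosed at 25 μM.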

[6] = molecular target: T3, Peroxisome proliferator-activated receptor gamma (Homo sapiens); assay: Agonist activity at human PPARgamma expressed in HEK293 cells assessed as maximal activity by luciferase/beta-galactosidase reporter gene assay relative to rosiglitazone; assay type: cell-based; settings: filed as agonist; outline: as §2
[7] = molecular target: T4, Peroxisome proliferator-activated receptor alpha (Mus musculus); assay: Agonist activity at human PPARalpha in mouse hepatocytes assessed as induction of Pdk4 mRNA expression at 50 uM incubated for 16 hrs by quantitative real-time PCR analysis; assay type: cell-based; settings: Hepatocyte, filed as agonist; outline: as §3
[8] = molecular target: T4, Peroxisome proliferator-activated receptor alpha (Mus musculus); assay: Agonist activity at human PPARalpha in mouse hepatocytes assessed as induction of fabp1 mRNA expression at 50 uM incubated for 16 hrs by quantitative real-time PCR analysis; assay type: cell-based; settings: Hepatocyte, filed as agonist; outline: as §3
[9] = molecular target: T5, Peroxisome proliferator-activated receptor delta (Homo sapiens) (UniProt Q03181); settings: HEK293, filed as agonist
T5 sequence (whole entry): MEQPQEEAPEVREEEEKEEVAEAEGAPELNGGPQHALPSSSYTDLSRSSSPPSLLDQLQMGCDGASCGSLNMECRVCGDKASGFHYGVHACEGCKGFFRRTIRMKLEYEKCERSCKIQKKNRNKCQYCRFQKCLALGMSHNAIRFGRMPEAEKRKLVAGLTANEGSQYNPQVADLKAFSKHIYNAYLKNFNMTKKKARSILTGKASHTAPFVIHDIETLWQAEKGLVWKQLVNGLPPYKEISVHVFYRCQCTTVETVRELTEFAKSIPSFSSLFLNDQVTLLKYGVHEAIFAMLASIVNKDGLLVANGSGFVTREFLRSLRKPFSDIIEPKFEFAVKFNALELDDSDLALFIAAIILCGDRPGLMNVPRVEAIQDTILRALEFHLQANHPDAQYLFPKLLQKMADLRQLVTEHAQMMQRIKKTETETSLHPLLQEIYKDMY

[10] = molecular target: T6, Peroxisome proliferator-activated receptor alpha (Homo sapiens, UniProt Q07869); assay: Agonist activity at human PPARalpha expressed in HEK293 cells by luciferase/beta-galactosidase reporter gene assay; assay type: cell-based; outline: as §2
T6 sequence (Q07869 whole entry): T1 sequence (whole entry)

CCCCCCCCCCCCCCCc1cccc(OCC(=O)O)c1
Activity [1]: Active | pEC50 [2]: 5.43 | Activity [3]: Active | Activity [4]: Active | Activity (Hepatocyte): Non-Toxic | Emax [5]: 30% | Activity (HEK293): Toxic | Emax [6]: > 90% | Activity [7]: Active | Activity [8]: Active | EC50 [9]: 10 µM | pEC50 [10]: 5.96
